{
  "source": "ChEMBL document CHEMBL4699650",
  "about": "“SAR Investigation and Discovery of Water-Soluble 1-Methyl-1,4-dihydroindeno[1,2-c]pyrazoles as Potent Tubulin Polymerization Inhibitors” (J Med Chem, 2020)",
  "key": {"Tubulin (Homo sapiens)": {"molecular_target": "Tubulin (Homo sapiens) (UniProt P68371+Q9H4B7+P0DPH7+P68366+Q13509+Q71U36+P04350+Q3ZCM7+P07437+P68363+Q9BQE3+Q6PEY2+Q13885+Q9BVA1+Q9BUF5)", "experiment": "Induction of microtubule cytoskeleton disruption in human HepG2 cells assessed as microtubule shrinkage to the cell border at 10 nM measured after 24 hrs by Hoechst 33342 staining based immunofluorescence confocal microscopy analysis", "procedure,_shortened": "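Fixed in ice-cold methanol/acetic acid 3:1, permeabilized 0.3% Triton X-100, blocked 5% BSA. Mouse anti-tubulin overnight at 4 °C, then TRITC anti-mouse IgG 2 h at 37 °C. Imaged by laser scanning confocal microscopy.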"}, "HepG2 [1]": {"system": "HepG2", "experiment": "Induction of cell cycle arrest in human HepG2 cells assessed as accumulation in S phase at 5 nM incubated for 24 hrs by propidium iodide staining based flow cytometry (reference value: 26.65%)", "format": "functional"}, "HepG2 [2]": {"system": "HepG2", "experiment": "Induction of cell cycle arrest in human HepG2 cells assessed as accumulation in G2/M phase incubated for 24 hrs by propidium iodide staining based flow cytometry", "format": "functional", "conditions": "dose nM 5-20, time 24.0 hrs"}, "HepG2 [3]": {"system": "HepG2", "experiment": "Induction of apoptosis in human HepG2 cells assessed as late apoptotic cells at 5 nM incubated for 12 hrs by Annexin V-PE and 7-AAD staining based flow cytometry (reference value: 2.79%)", "format": "functional", "procedure,_shortened": "(§1)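 HepG2 cells seeded at 3 × 10⁵ cells/well, adhered overnight, exposed at 5, 10 or 20 nM for 12 or 24 h. Harvested into Annexin V binding buffer and stained with annexin V-PE and 7-AAD for 15 min at room temperature in the dark, then analysed by flow cytometry. Gates: live (−/−), early apoptotic (+/−), late apoptotic (+/+), necrotic (−/+).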"}, "HepG2 [4]": {"system": "HepG2", "experiment": "Induction of apoptosis in human HepG2 cells assessed as late apoptotic cells at 20 nM incubated for 12 hrs by Annexin V-PE and 7-AAD staining based flow cytometry (reference value: 2.79%)", "format": "functional", "procedure,_shortened": "as §1"}, "HepG2 [5]": {"system": "HepG2", "experiment": "Induction of apoptosis in human HepG2 cells assessed as late apoptotic cells at 5 nM incubated for 24 hrs by Annexin V-PE and 7-AAD staining based flow cytometry (reference value: 2.33 %)", "format": "functional", "procedure,_shortened": "as §1"}, "HepG2 [6]": {"system": "HepG2", "experiment": "Induction of apoptosis in human HepG2 cells assessed as necrotic cells at 10 nM incubated for 24 hrs by Annexin V-PE and 7-AAD staining based flow cytometry (reference value: 0.34 %)", "format": "functional", "procedure,_shortened": "as §1"}, "HepG2 [7]": {"system": "HepG2", "experiment": "Induction of apoptosis in human HepG2 cells assessed as late apoptotic cells at 10 nM incubated for 24 hrs by Annexin V-PE and 7-AAD staining based flow cytometry (reference value: 2.33 %)", "format": "functional", "procedure,_shortened": "as §1"}, "HepG2 [8]": {"system": "HepG2", "experiment": "Induction of apoptosis in human HepG2 cells assessed as early apoptotic cells at 10 nM incubated for 24 hrs by Annexin V-PE and 7-AAD staining based flow cytometry (reference value: 4.16 %)", "format": "functional", "procedure,_shortened": "as §1"}, "HepG2 [9]": {"system": "HepG2", "experiment": "Induction of apoptosis in human HepG2 cells assessed as increase in cleaved caspase-3 expression incubated for 24 hrs by Western blot analysis", "format": "functional, cell-based", "conditions": "dose nM 2.5-20, time 24.0 hrs", "procedure,_shortened": "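Lysates (20 μg protein) separated by 10% PAGE and blotted to PVDF. Probed for Bax, Bcl-2, cleaved caspase-3 and cleaved PARP, detected by ECL and quantified by densitometry.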"}, "[10]": {"experiment": "Toxicity in Balb/c nude mouse xenografted with human HepG2 cells assessed as change in body weight at 10 mg/kg, iv administered every 2 days for 21 days (reference value: 7.8 % )", "format": "organism-based", "conditions": "in vivo, 504 h, time 21 day"}, "[11]": {"experiment": "Toxicity in Balb/c nude mouse xenografted with human HepG2 cells assessed as adverse signs at 25 mg/kg, po qd administered for 21 days", "format": "organism-based", "conditions": "in vivo, 504 h, time 21 day", "procedure,_shortened": "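Nude mice received 200 μL PBS with HepG2 cells (1 × 10⁷ cells/mL) subcutaneously in the right armpit. At 90 mm³ tumour volume, randomized to 5 per group. Dosed 25 mg/kg as a 2.5 mg/mL distilled-water solution, intragastric once daily for 21 days; distilled water as vehicle. Body weight recorded every 3 days; change given as initial vs end weight.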"}, "[12]": {"experiment": "Selectivity index, ratio of GI50 for cytotoxicity against human L02 cells to GI50 for antiproliferation activity against human HepG2 cells assessed as cell growth inhibition measured after 72 hrs by MTT assay", "format": "toxicity, cell-based", "conditions": "L02 cells and HepG2 cells, read-out: RatioGI50", "procedure,_shortened": "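MTT assay: cells seeded 4–7 × 10³/well, adhered overnight, exposed to a concentration series for 72 h. MTT (2.5 mg/mL stock) added for 4 h, crystals dissolved in DMSO, absorbance read at 570 nm. GI50 is mean ± SD of ≥3 independent experiments. Selectivity = GI50 on normal LO2 / GI50 on HepG2. Resistance fold = GI50 on resistant cells / GI50 on sensitive cells.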"}, "[13]": {"experiment": "Resistance index, ratio of GI50 for antiproliferation activity against human A549/Taxol cells to GI50 for antiproliferation activity against human A549 cells assessed as cell growth inhibition measured after 72 hrs by MTT assay"}},
  "note": "Active and inactive are the calls of the source. The rule behind the calls is not given here.",
  "data": [
    {"smiles": "CCOc1cccc(Nc2nn(C)c3c2Cc2cc(OCC)c(OCCCN)cc2-3)c1", "values": [
      {"measurement": "Activity", "setting": "Tubulin (Homo sapiens)", "value": "Active"},
      {"measurement": "Activity", "setting": "HepG2 [1]", "value": 30.66, "unit": "%"},
      {"measurement": "Activity", "setting": "HepG2 [2]", "value": "Dose-dependent effect"},
      {"measurement": "Activity", "setting": "HepG2 [3]", "value": 3.53, "unit": "%"},
      {"measurement": "Activity", "setting": "HepG2 [4]", "value": 6.42, "unit": "%"},
      {"measurement": "Activity", "setting": "HepG2 [5]", "value": 4.33, "unit": "%"},
      {"measurement": "Activity", "setting": "HepG2 [6]", "value": 0.61, "unit": "%"},
      {"measurement": "Activity", "setting": "HepG2 [7]", "value": 7.19, "unit": "%"},
      {"measurement": "Activity", "setting": "HepG2 [8]", "value": 16.7, "unit": "%"},
      {"measurement": "Activity", "setting": "HepG2 [9]", "value": "Dose-dependent effect"},
      {"measurement": "Activity", "setting": "[10]", "value": 6.9, "unit": "%"},
      {"measurement": "Activity", "setting": "[11]", "value": "Non-Toxic"},
      {"measurement": "selectivity ratio at 72 h", "setting": "[12]", "value": 118},
      {"measurement": "RatioGI50", "setting": "[13]", "value": 4}
    ]}
  ]
}
